Laboratory results reported in ChEMBL document CHEMBL1132342, “Novel hypotensive agents from Verbesina caracasana. 6. Synthesis and pharmacology of caracasandiamide” (1999).

Assays:
Rattus norvegicus [1] = test: Change in systolic blood pressure after iv administration of 1600 ug/Kg in the presence of adrenaline (agonist) in anesthetized rats; format: functional, Artery
Rattus norvegicus [2] = test: Change in systolic blood pressure after iv administration of 400 ug/Kg in the presence of adrenaline (agonist) in anesthetized rats; format: functional, Artery
Method in brief: (§1)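 Anesthetized male Wistar rats, two groups of 8, received 400 or 1600 µg/kg iv. Before and after this dose, iv agonist challenges were given: noradrenaline 1 µg/kg, adrenaline, acetylcholine 2.50 µg/kg, or isoprenaline. Systolic/diastolic BP, heart rate and dP/dt responses were recorded before (control) and after dosing; significance was set at p < 0.05 versus control.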

Rattus norvegicus [3] = test: Change in systolic blood pressure after iv administration of 400 ug/Kg in the presence of noradrenaline (agonist) in anesthetized rats; format: functional, Artery; method in brief: as §1
Rattus norvegicus [4] = test: Change in diastolic blood pressure after iv administration of 1600 ug/Kg in the presence of isoprenaline (agonist) in anesthetized rats; format: functional, Artery
Method in brief: (§2)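 Urethane-anesthetized male Wistar rats (16 rats, two equal groups) received 400 or 1600 µg/kg compound iv. Cardiovascular responses to iv agonist boluses (noradrenaline 1 µg/kg, acetylcholine 2.50 µg/kg, adrenaline, isoprenaline) were measured before and after compound dosing. Peak responses are given as mean ± SE; p < 0.05 versus control mean.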

Rattus norvegicus [5] = test: Change in diastolic blood pressure after iv administration of 3200 ug/Kg in anesthetized rats; format: functional, Artery
Method in brief: (§3)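 Adult male Wistar rats under ip ethylurethane (10% w/v in saline, 1 mL/kg) with tracheal cannula and spontaneous breathing, kept at 37 °C. Arterial BP was recorded by femoral artery catheter; compound in saline (50 µL) was given via femoral vein at 50–3200 µg/kg, ratio 2.0. Peak change is given as mean ± SE, n = 12 (n = 7 at 3200 µg/kg).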

Rattus norvegicus [6] = test: Change in diastolic blood pressure after iv administration of 4.12 uM/Kg in anesthetized rats; format: functional, Artery
Rattus norvegicus [7] = test: Change in diastolic blood pressure after iv administration of 400 ug/Kg in anesthetized rats; format: functional, Artery; method in brief: as §3
Rattus norvegicus [8] = test: Change in diastolic blood pressure after iv administration of 400 ug/Kg in the presence of isoprenaline (agonist) in anesthetized rats; format: functional, Artery; method in brief: as §2
Rattus norvegicus [9] = test: Change in systolic blood pressure after iv administration of 800 ug/Kg compound (treatment with hexamethonium (5 mg/Kg, iv)in anesthetized rats; format: functional, Artery
Method in brief: (§4)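 Anesthetized rats, n = 6 per group, received iv doses of 200–1600 µg/kg (ratio 2.0) either alone (control) or under pretreatment: continuous iv papaverine infusion 1 mg/kg/min, reserpine 5 mg/kg/day ip for 2 days, or hexamethonium 5 mg/kg iv. Peak changes in BP, heart rate and dP/dt recorded; means ± SE, p < 0.05 versus control.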

Rattus norvegicus [10] = test: Change in systolic blood pressure after iv administration of 800 ug/Kg compound (treatment with papaverine(1 mg/Kg/min, iv)in anesthetized rats; format: functional, Artery; method in brief: as §4
Rattus norvegicus [11] = test: Change in systolic blood pressure after iv administration of 800 ug/Kg compound (treatment with reserpine(5 mg/kg/day for 2 days, ip)in anesthetized rats; format: functional, Artery; method in brief: as §4
Rattus norvegicus [12] = test: Change in heart rate after iv administration of 1600 ug/kg compound (treatment with reserpine(5 mg/kg/day for 2 days, ip))in anesthetized rats; format: functional
Method in brief: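 In anesthetized male Wistar rats, responses to iv compound (200–1600 µg/kg, ratio 2.0) were measured alone and under three pretreatments: continuous iv papaverine infusion (1 mg/kg/min), ip reserpine (5 mg/kg/day for 2 days), or iv hexamethonium (5 mg/kg). Peak changes are given as mean ± SE, n = 6 per group; p < 0.05 versus control.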

Rattus norvegicus [13] = test: Change in heart rate after iv administration of 1600 ug/Kg in the presence of isoprenaline (agonist) in anesthetized rats; format: functional; method in brief: as §2
Rattus norvegicus [14] = test: Change in heart rate after iv administration of 400 ug/kg compound (treatment with hexamethonium (5 mg/kg, iv))in anesthetized rats; format: functional
Method in brief: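 Urethane-anesthetized male Wistar rats, 6 per group, received iv doses of 200-1600 µg/kg (ratio 2.0) given alone or under a pretreatment. Pretreatments were continuous iv papaverine infusion (1 mg/kg/min), reserpine 5 mg/kg/day ip for 2 days, or hexamethonium 5 mg/kg iv. Peak changes in femoral arterial BP and HR were recorded; values are mean ± SE.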

Rattus norvegicus [15] = test: Change in heart rate after iv administration of 800 ug/Kg in anesthetized rats; format: functional
Method in brief: (§5)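 Male Wistar rats (299 ± 3 g) were anesthetized with ethylurethane ip, tracheally cannulated and breathing spontaneously, at 37 °C, and stabilized for 60 min. Doses of 50-3200 µg/kg (ratio 2.0) in saline were injected by femoral vein, 50 µL each. Recordings: femoral arterial BP, electromagnetic abdominal-aortic flow, SV from integrated pulsatile flow, polygraphic RF. Peak changes, mean ± SE, n = 12 (n = 7 at 3200).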

Rattus norvegicus [16] = test: Change in mean aortic flow after iv administration of 400 ug/Kg in anesthetized rats; format: functional; method in brief: as §5
Rattus norvegicus [17] = test: Change in mean aortic flow after iv administration of 800 ug/Kg in anesthetized rats; format: functional; method in brief: as §5
Rattus norvegicus [18] = test: Change in mean aortic flow after iv administration of 100 ug/Kg in anesthetized rats; format: functional; method in brief: as §5
Rattus norvegicus [19] = test: Maximum rate of rise of the left ventricular isovolumetric pressure was measured after iv administration of 1600 ug/Kg in the presence of acetylcholine (agonist) in anesthetized rats; format: functional, Heart left ventricle; method in brief: as §1
Rattus norvegicus [20] = test: Maximum rate of rise of the left ventricular isovolumetric pressure after iv administration of 400 ug/Kg compound (treatment with hexamethonium (5 mg/Kg, iv)in anesthetized rats; format: functional, Heart left ventricle; method in brief: as §4
Rattus norvegicus [21] = test: Maximum rate of rise of the left ventricular isovolumetric pressure was measured after iv administration of 400 ug/Kg in the presence of noradrenaline (agonist) in anesthetized rats; format: functional, Heart left ventricle; method in brief: as §1
Rattus norvegicus [22] = test: Maximum rate of rise of the left ventricular isovolumetric pressure was measured after iv administration of 200 ug/Kg in anesthetized rats; format: functional, Heart left ventricle
Method in brief: (§6)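 Urethane-anesthetized (10% w/v, […] ip in saline) adult male Wistar rats, trachea cannulated, breathing spontaneously, 37 °C. Femoral artery catheter for blood pressure, femoral vein for dosing. Sequential iv doses 50–3200 µg/kg (ratio 2.0) in saline, each given after parameters returned to baseline. Peak changes recorded; means ± SE, n = 12 (n = 7 at 3200 µg/kg).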

Rattus norvegicus [23] = test: Maximum rate of rise of the left ventricular isovolumetric pressure was measured after iv administration of 3200 ug/Kg in anesthetized rats; format: functional, Heart left ventricle; method in brief: as §6
Rattus norvegicus [24] = test: Maximum rate of rise of the left ventricular isovolumetric pressure after iv administration of 800 ug/Kg compound (treatment with reserpine(5 mg/kg/day for 2 days, ip)in anesthetized rats; format: functional, Heart left ventricle; method in brief: as §4
Rattus norvegicus [25] = test: Change in stroke volume after iv administration of 1600 ug/Kg in anesthetized rats; format: functional; method in brief: as §5

COc1ccc(C2C(c3ccc(OC)c(OC)c3)[C@H](C(=O)NCCCC/N=C(\N)NCC=C(C)C)[C@@H]2C(=O)NCCCC/N=C(\N)NCC=C(C)C)cc1OC (stereo partly drawn) [CARACASANDIAMIDE]
BP (Rattus norvegicus [1]): 14 mmHg
BP (Rattus norvegicus [2]): 21 mmHg
BP (Rattus norvegicus [3]): 31 mmHg
BP (Rattus norvegicus [4]): -66 mmHg
BP (Rattus norvegicus [5]): -53 mmHg
Change in BP (Rattus norvegicus [5]): -68%
BP (Rattus norvegicus [6]): -47 mmHg
BP (Rattus norvegicus [7]): -17 mmHg
Change in BP (Rattus norvegicus [7]): -22%
BP (Rattus norvegicus [8]): -49 mmHg
BP (Rattus norvegicus [9]): -50 mmHg
BP (Rattus norvegicus [10]): -22 mmHg
BP (Rattus norvegicus [11]): -11 mmHg
Heart rate (Rattus norvegicus [12]): -14 beats min-1
Heart rate (Rattus norvegicus [13]): 79 beats min-1
Heart rate (Rattus norvegicus [14]): -46 beats min-1
Change in heart rate (Rattus norvegicus [15]): -4%
Heart rate (Rattus norvegicus [15]): -16 beats min-1
Mean aortic flow (Rattus norvegicus [16]): -14 mL/min
Change in mean aortic flow (Rattus norvegicus [17]): -34%
Mean aortic flow (Rattus norvegicus [17]): -25 mL/min
Change in mean aortic flow (Rattus norvegicus [18]): 15%
Mean aortic flow (Rattus norvegicus [18]): 11 mL/min
dP/dt (Rattus norvegicus [19]): -6821 mmHg s-1
dP/dt (Rattus norvegicus [20]): 3938 mmHg s-1
dP/dt (Rattus norvegicus [21]): 5136 mmHg s-1
Change in dP/dt (Rattus norvegicus [22]): 22%
dP/dt (Rattus norvegicus [22]): 1369 mmHg s-1
Change in dP/dt (Rattus norvegicus [23]): 77%
dP/dt (Rattus norvegicus [23]): 4708 mmHg s-1
dP/dt (Rattus norvegicus [24]): 720 mmHg s-1
Change in stroke volume (Rattus norvegicus [25]): -48%
Stroke volume (Rattus norvegicus [25]): -97 µL
